This is an account of results in paper PMC10092581 (Chemistry (Weinheim an Der Bergstrasse, Germany), 2022).

In test [1] the test system is H157 cells. Nature of the test: Transmission electron microscopy. The format is cell-based, human. As to conditions: 24 h, IC50 concentrations. Put shortly: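 About 10^6 H157 cells were treated 24 h after seeding and incubated a further 24 h; untreated and auranofin-treated cells served as references. Cells were fixed in 1.5% glutaraldehyde in 0.2 M sodium cacodylate pH 7.4, post-fixed in 1% OsO4 and embedded in epoxy. Sections were 1 μm (toluidine blue) or 90 nm (uranyl acetate/lead citrate), imaged at 75 kV.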

Test [2] concerns PSN‐1 pancreatic cancer cells. Nature of the test: MTT cytotoxicity, 72 h. Type of test: cell-based, human. As to conditions: read-out: IC50 (μM)±SD PSN‐1, MTT test. On the technique in general: Formazan colour is commonly taken as a measure of viable cells.
Test [3] deals with H157 lung carcinoma cells. Nature of the test: MTT cytotoxicity, 72 h. The following applies: read-out: IC50 (μM)±SD H157, MTT test. The format is cell-based, human. Put shortly: (§1)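 The 2008 and H157 cells were kept in RPMI-1640, and A375 cells in DMEM, each with 10% FCS, antibiotics and 2 mM glutamine, at 37 °C, 5% CO2. Cells (3–8×10^3/well) were exposed 72 h in triplicate, with DMSO at 0.5% final. MTT was added for 5 h, followed by SDS/0.01 M HCl overnight, then A570 relative to untreated wells. IC50 came from a 4-PL fit, means of ≥4 independent experiments.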

Test [4] concerns H157 cells. Nature of the test: Apoptosis induction. The following applies: 48 h, IC50 doses. The format is cell-based, human.
For test [5], the system named is HCT‐15 colon cancer cells. Put plainly: MTT cytotoxicity, 72 h. Type of test: cell-based, human. As to conditions: read-out: IC50 (μM)±SD HCT‐15, MTT test.
For another test, the system named is A375 melanoma cells. Put plainly: MTT cytotoxicity, 72 h. The following applies: read-out: IC50 (μM)±SD A375, MTT test. Type of test: cell-based, human. Put shortly:
as §1

For test [6], the system named is A431 cervical carcinoma cells. Put plainly: MTT cytotoxicity, 72 h. Type of test: cell-based, human. The following applies: read-out: IC50 (μM)±SD A431, MTT test.
The subject of test [7] is MCF‐7 breast cancer cells. Nature of the test: MTT cytotoxicity, 72 h. The following applies: read-out: IC50 (μM)±SD MCF‐7, MTT test. The format is cell-based, human.
Test [8] deals with 2008 ovarian cancer cells. Put plainly: MTT cytotoxicity, 72 h. The format is cell-based, human. As to conditions: read-out: IC50 (μM)±SD 2008, MTT test. Put shortly:
as §1

Test [9] deals with H157 lung cancer cell spheroids. Nature of the test: 3D spheroid cytotoxicity, acid phosphatase. Type of test: cell-based, human. As to conditions: read-out: IC50 (μM)±SD H157 spheroids; 3D spheroids, 72 h, APH assay. A digest of the protocol: (§2)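 H157 or A2780 cells were seeded at 2.5×10^3 cells/well in round-bottom non-treated plates. The medium was phenol red-free RPMI-1640 with 10% FCS plus 20% methyl cellulose stock solution. Spheroids were exposed 72 h to increasing concentrations, with the compound added from DMSO to a final 0.5%. Viability was read by a modified acid phosphatase assay, and IC50 was fitted by a 4-parameter logistic model.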

Test [10] has as its system A2780 ovarian cancer cell spheroids. Nature of the test: 3D spheroid cytotoxicity, acid phosphatase. The following applies: read-out: IC50 (μM)±SD A2780 spheroids; 3D spheroids, 72 h, APH assay. The format is cell-based, human. A digest of the protocol:
as §2

Test [11] concerns A2780 ovarian adenocarcinoma cells. Nature of the test: MTT cross-resistance, sensitive ovarian cells. Type of test: cell-based. As to conditions: Homo sapiens, A2780, 72 h, read-out: IC50 (μM)±SD A2780. A digest of the protocol:
(§3)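 A2780 and A2780 ADR cells were grown in RPMI-1640 with 10% FCS, antibiotics and 2 mM glutamine at 37 °C, 5% CO2. Cells (3–8×10^3/well) were given compound after 24 h and exposed 72 h in triplicate, with DMSO at 0.5% final. MTT was added for 5 h, followed by SDS/0.01 M HCl overnight, then A570 as % of untreated control. IC50 came from a 4-PL fit over ≥4 experiments; RF = IC50 A2780 ADR/IC50 A2780.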

Test [12] deals with LoVo MDR colon cancer cells. Nature of the test: MTT cross-resistance, multi-drug resistant cells. The format is cell-based, human. Put shortly: (§4)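 LoVo, LoVo MDR and LoVo-OXP cells were grown in F-12 HAM'S with 10% FCS, antibiotics and 2 mM glutamine at 37 °C, 5% CO2. LoVo-OXP had been selected over 17 months in increasing oxaliplatin. Cells (3–8×10^3/well) were exposed 72 h in triplicate, with DMSO at 0.5% final. MTT was added for 5 h, followed by SDS/0.01 M HCl overnight, then A570. IC50 came from a 4-PL fit over ≥4 experiments; RF = IC50 resistant/IC50 LoVo.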

The test system of a further test is LoVo colon cancer cells. Nature of the test: MTT cross-resistance, sensitive colon cells. Type of test: cell-based, human. The following applies: 72 h, read-out: IC50 (μM)±SD LoVo. Put shortly: as §4
Test [13] concerns A2780 ADR ovarian cancer cells. Nature of the test: MTT cross-resistance, multi-drug resistant ovarian cells. Type of test: cell-based, human. A digest of the protocol: as §3
Test [14] has as its system LoVo‐OXP colon cancer cells. Nature of the test: MTT cross-resistance, oxaliplatin-resistant cells. Type of test: cell-based, human. Put shortly: as §4
The subject of test [15] is LoVo‐OXP colon cancer cells. As to conditions: as previously reported; cited from earlier work.
Setting [16] is: RF=IC50 resistant cells/IC50 sensitive cells.

Like-named read-outs stand apart in the source and are kept apart here.

As a reminder, the IC50 is the point on the concentration scale where inhibition reaches its midpoint. For `CC(=O)OC[C@H]1O[C@@H]([S-])[C@H](OC(C)=O)[C@@H](OC(C)=O)[C@@H]1OC(C)=O.CCP(CC)CC.[Au+]` [Auranofin, 2,3,4,6‐tetra‐o‐acetyl‐ L‐thio‐β‐D‐glyco‐pyranosato ‐S‐(triethyl‐phosphine) gold(I)], in the test on H157 cells [1], the “mitochondrial morphology (TEM)” value is on record as “dramatic swelling of the mitochondria”. For the same compound, the IC50 was 1 ± 0.4 µM in [2]; 1.6 ± 0.3 µM in test [3]; 0.1 ± 0.02 µM in test [5]; 2.3 ± 1 µM with A375 melanoma cells; 2 ± 0.8 µM in test [6]; 0.9 ± 0.3 µM in test [7]. In addition, the IC50 in [8] amounted to 1 ± 0.2 µM. The “apoptosis, cellular morphological changes (Hoechst 33258)” value with H157 cells [4] is “brightly stained nuclei and morphological features typical of cells undergoing apoptosis”.

As to `N.N.[Cl][Pt][Cl]` [Cisplatin], the IC50 turned out to be 12.1 ± 2.9 µM in [2]; 52.5 ± 1.3 µM in test [9]; 5.9 ± 1.1 µM in test [3]; 11.3 ± 1.5 µM in test [5]; 74.2 ± 8.9 µM in test [10]; 3.1 ± 0.4 µM in the test with A375 melanoma cells. Also, the IC50 was determined as 1.4 ± 0.3 µM in test [6], 8.8 ± 1 µM in test [7] and 2.2 ± 1.3 µM in [8].

Consider `COc1cccc2c1C(=O)c1c(O)c3c(c(O)c1C2=O)C[C@@](O)(C(=O)CO)C[C@@H]3O[C@H]1C[C@H](N)[C@H](O)[C@H](C)O1` [Doxorubicin], for which the IC50 was 0.01 ± 0.001 µM in test [11]; 19.2 ± 2.3 µM in test [12] (Homo sapiens, LoVo, 72 h, read-out: IC50 (μM)±SD LoVo MDR); 1.1 ± 0.2 µM in the test on LoVo colon cancer cells (Homo sapiens, LoVo); 0.16 ± 0.03 µM in [13] (Homo sapiens, A2780 ADR, 72 h, read-out: IC50 (μM)±SD A2780 ADR). Further, in test [12] (setting [16]), the “RF (LoVo MDR/LoVo)” value is 17.5 –. Besides, the “RF (A2780 ADR/A2780)” value in test [13] (setting [16]) is on record as 16.0 –.

For the compound `O=C(O)C(=O)O.[NH-][C@@H]1CCCC[C@H]1[NH-].[Pt+2]` [oxaliplatin], the “RF (LoVo‐OXP/LoVo)” value in [14] (setting [16]) is listed as “ND 13.0”. For the same compound, the 50% inhibitory concentration (IC50) in test [14] (read-out: IC50 (μM)±SD LoVo‐OXP, 72 h, MTT test) was found to be 14.3 µM; with LoVo colon cancer cells (MTT test) it was 1.1 ± 0.6 µM. Moreover, in test [15], the “resistance of LoVo OXP cells vs parental cells” value is listed as “about 13 fold”.
